Screens deposited in PubChem by Sanford-Burnham Center for Chemical Genomics.
The list is not random: actives were taken first. Their share in the collection is about 3.3%.
SENP1 FRET inh = human SENP1 catalytic domain inhibitors, primary screen, biochemical, FRET, uHTS; Sentrin-specific protease 1 (Homo sapiens), Q9P0U3; recombinant SENP1 catalytic domain, CyPet-SUMO1-YPet FRET cleavage; inhibition, % at 10 µM; 360,000 tested, 0.21% active;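 active = inhibition at least 30% at 10 µM, raw YFP signal under a set limit, fluorescence ratio 0.5 to 1.5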
Target sequence (Q9P0U3 419-644 limits assumed): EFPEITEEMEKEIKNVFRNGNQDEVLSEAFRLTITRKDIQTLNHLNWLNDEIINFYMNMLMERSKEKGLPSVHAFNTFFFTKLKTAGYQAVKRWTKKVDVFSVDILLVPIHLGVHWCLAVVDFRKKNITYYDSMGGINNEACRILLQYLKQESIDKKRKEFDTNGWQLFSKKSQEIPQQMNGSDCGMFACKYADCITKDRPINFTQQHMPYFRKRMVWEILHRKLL
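system = hSENP1 catalytic domain, recombinant | reagent = SFCypet-SUMO1-SFYpet substrate at 25 nM | doses = one dose per compound, 10 µM, 0.5% DMSO | incubation = enzyme reaction for 50 min at room temperature, dark | measured by = FRET, CFP and YFP emission | controls = no-enzyme low, enzyme-DMSO high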
NRP1-CendR mod = modulators of CendR peptide binding to NRP-1, primary screen, biochemical, fluorescence polarization, uHTS | Neuropilin-1 (Homo sapiens), O14786 | FAM-RPARPAR peptide binding to NRP-1 | inhibition, % at 25 µM | 360,000 tested, 0.85% active;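 active = inhibition or corrected inhibition above about 18%, plus a signal ratio from 0.5 to 1.5, limit read from the data, passing the limit was not always enough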
SENP7 block = SENP7 protease inhibitors, primary screen, biochemical, luminescence, uHTS | recombinant SENP7, Z-RLRGG-aminoluciferin luminescence, 40 min | Sentrin-specific protease 7 (Homo sapiens), Q9BQF6 | 330,000 tested, 1.5% active | inhibition, % at 5 µM;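 active = inhibition above about 50% at the single test dose, limit read from the data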
SENP8 block-1 = SENP8 protease inhibitors, primary screen, biochemical, luminescence. purified SENP8, Z-RLRGG-aminoluciferin cleavage. inhibition, % at 10 µM. 330,000 tested, 1.2% active; in the data active = inhibition above about 50%
SENP8 block-2 = human SENP8 protease inhibitors, primary screen, biochemical, fluorescence, Nedd8 protein substrate, uHTS. inhibition, % at 20 µM. recombinant SENP8. 360,000 tested, 0.64% active; in the data active = inhibition mostly above about 40%, no sharp cut-off; inactive = mostly below about 27%
SENP6 block = SENP6 protease inhibitors, primary screen, biochemical, luminescence, uHTS | Sentrin-specific protease 6 (Homo sapiens), Q9GZR1 | Recombinant SENP6 catalytic domain, aminoluciferin luminescence | inhibition, % at 10 µM | 330,000 tested, 1.8% active;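 active = inhibition above about 50% at the single tested dose, limit read from the data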
SENP8 conf = SENP8 protease inhibitors, retest, confirmation, biochemical, luminescence, single concentration; shares compounds with SENP7 block; Recombinant SENP8, Z-RLRGG-aminoluciferin luminescence, 60 min; inhibition, % at 12.5 µM; 6,200 tested, 40% active; AID 488912, 2010;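 active = mean inhibition across replicates above about 50%, limit read from the data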
SENP6 conf = SENP6 protease inhibitors, confirmation, biochemical, luminescence, single concentration; shares compounds with SENP7 block; recombinant SENP6, Z-RLRGG-aminoluciferin luminescence; 6,200 tested, 58% active; AID 488915, 2010; inhibition, % at 12.5 µM
SENP7 confirm = SENP7 protease inhibitors, retest, confirmation, biochemical, luminescence, single concentration. recombinant SENP7, Z-RLRGG-aminoluciferin luminescence, 40 min. 6,200 tested, 69% active. shares compounds with SENP7 block. inhibition, % at 12.5 µM
Casp3 SENP sel = caspase-3 protease inhibitors, confirmation, selectivity assay for SENP inhibitor project, biochemical, single concentration; purified caspase-3, Z-DEVD-aminoluciferin luminescence, 60 min; inhibition, % at 12.5 µM; shares compounds with SENP7 block; 6,200 tested, 60% active;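 active = mean inhibition above about 50%, limit read from the data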
Target sequence (P42574 28-227 limits assumed): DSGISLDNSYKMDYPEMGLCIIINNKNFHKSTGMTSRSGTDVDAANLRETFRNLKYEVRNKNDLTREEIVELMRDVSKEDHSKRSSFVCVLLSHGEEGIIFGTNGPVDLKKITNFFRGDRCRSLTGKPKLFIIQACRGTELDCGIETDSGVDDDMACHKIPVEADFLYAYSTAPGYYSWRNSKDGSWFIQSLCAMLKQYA
SENP luc ctr = counter-screen for SENP inhibitors: luminescence interference; AID 488919; Pre-incubated SENP8/Z-RLRGG-aminoluciferin, luciferase luminescence interference; shares compounds with SENP7 block; inhibition, % at 12.5 µM; 6,200 tested, 39% active;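 active = mean inhibition above about 50% when retested at one dose, limit read from the data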
Hits are given with their value.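 Rule for the calls, unless noted: active = mean inhibition above about 50% in the one-dose retest (limit read from the data); inactive = the rest.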

How did COc1ccc(/C=C2/SC(=S)N(n3c(C)ccc3C)C2=O)cc1 do in these assays?
SENP1 FRET inh: inactive; NRP1-CendR mod: inactive; SENP7 block: inactive; SENP8 block-1: inactive; SENP8 block-2: inactive; SENP6 block: inactive

How did CCOC(=O)N1CCN(C(c2ccnc3ccccc23)c2nnnn2-c2ccc3c(c2)OCCO3)CC1 (configuration not stated) do in these assays?
SENP1 FRET inh: inactive; NRP1-CendR mod: inactive; SENP8 block-2: inactive

Results for Cc1ccc(C(=O)NCCc2ccccc2)cc1 ?
SENP1 FRET inh: inactive; NRP1-CendR mod: inactive; SENP7 block: 54; SENP8 block-1: inactive; SENP8 block-2: inactive; SENP6 block: 53; SENP8 conf: inactive; SENP6 conf: inactive; SENP7 confirm: 77; Casp3 SENP sel: 79; SENP luc ctr: 58

What do the screens show for `O=C(COc1ccc(Cl)cc1)N1CCN(C(=O)c2cccc(F)c2)CC1`?
SENP1 FRET inh: inactive; NRP1-CendR mod: inactive; SENP7 block: inactive; SENP8 block-1: inactive; SENP8 block-2: inactive; SENP6 block: inactive

What do the screens show for `Cn1c2c(c3ccccc31)CCN(CCCCN1CCN(c3ccccc3)CC1)C2=O`?
SENP1 FRET inh: inactive; NRP1-CendR mod: inactive; SENP8 block-2: inactive

Results for Cc1ccc(Nc2nc(-c3ccccc3)cs2)nc1 ?
SENP1 FRET inh: inactive; NRP1-CendR mod: inactive; SENP7 block: 88.8; SENP8 block-1: 91.1; SENP8 block-2: inactive; SENP6 block: inactive; SENP8 conf: 84.6; SENP6 conf: 96.6; SENP7 confirm: 102.5; Casp3 SENP sel: 84.0; SENP luc ctr: 71.9

Results for COc1cc(OC)c2c(c1)O/C(=C\c1ccccc1)C2=O ?
SENP1 FRET inh: inactive; NRP1-CendR mod: inactive; SENP7 block: 54; SENP8 block-1: 57; SENP8 block-2: inactive; SENP6 block: 68; SENP8 conf: 72; SENP6 conf: 68; SENP7 confirm: 83; Casp3 SENP sel: inactive; SENP luc ctr: 72

What do the screens show for `CCNc1nc(-c2ccc(Cl)cc2)cs1`?
SENP1 FRET inh: inactive; NRP1-CendR mod: inactive; SENP7 block: 62; SENP8 block-1: 72; SENP8 block-2: inactive; SENP6 block: 85; SENP8 conf: inactive; SENP6 conf: 71; SENP7 confirm: 94; Casp3 SENP sel: 60; SENP luc ctr: 69

Results for CN(CCN1CCOCC1)C(=O)C1CCC(=O)N(Cc2ccc(Cl)cc2)C1 (configuration not stated) ?
SENP1 FRET inh: inactive; NRP1-CendR mod: inactive; SENP8 block-2: inactive

What do the screens show for `COC(=O)C1CC2=C(CCCC2=O)N(Cc2ccccc2)C1=O` (configuration not stated)?
SENP1 FRET inh: inactive; NRP1-CendR mod: inactive; SENP8 block-2: inactive
